Measured values taken from article PMC9902323 (Clinical Drug Investigation, 2023).

Legend:
[1] = tested on: individuals with type 2 diabetes; test: Safety assessments; format: in vivo, human; conditions: all injection regions; N (%) of 25
Outline: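 Over three treatment periods, 25 participants with type 2 diabetes each received one 5.6 U/kg s.c. dose per region (thigh, abdomen, upper arm), stayed in-house to 60 h, and underwent a 36–60 h glucose clamp at 7.5 mmol/L. Monitoring covered adverse events, labs, vital signs and examination. Hypoglycaemia levels: 1, plasma glucose <3.9 and ≥3.0 mmol/L; 2, <3.0 mmol/L; 3, severe cognitive impairment needing assistance.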

Pharmacokinetics = format: in vivo, human; conditions: single s.c. dose 5.6 U/kg; p < 0.001
albumin = conditions: after s.c. administration and absorption into the circulation; cited from earlier work

Q: For insulin icodec, which “Participants reporting adverse events” value [1] is on record?
A: 12 (48%) participants

Q: And the “Cmax after single dose higher for upper arm versus thigh” value (Pharmacokinetics)?
A: 24%

Q: What about the Binding to albumin (albumin) of the same substance?
A: binds strongly to albumin
